ChEMBL document CHEMBL1137156, “Novel substituted 4-phenyl-[1,3]dioxanes: potent and selective orexin receptor 2 (OX(2)R) antagonists” (Bioorg Med Chem Lett, 2004)

What was measured:
[1] = species on record: Homo sapiens; experiment: Selectivity of Orexin type 2 receptor over Orexin type 1 receptor
[2] = target: T1, Orexin/Hypocretin receptor type 1 (Homo sapiens, UniProt O43613); experiment: Binding affinity towards human orexin receptor type 1 was determined using [125I]-Orexin A as radio ligand
T1 sequence (O43613 whole entry): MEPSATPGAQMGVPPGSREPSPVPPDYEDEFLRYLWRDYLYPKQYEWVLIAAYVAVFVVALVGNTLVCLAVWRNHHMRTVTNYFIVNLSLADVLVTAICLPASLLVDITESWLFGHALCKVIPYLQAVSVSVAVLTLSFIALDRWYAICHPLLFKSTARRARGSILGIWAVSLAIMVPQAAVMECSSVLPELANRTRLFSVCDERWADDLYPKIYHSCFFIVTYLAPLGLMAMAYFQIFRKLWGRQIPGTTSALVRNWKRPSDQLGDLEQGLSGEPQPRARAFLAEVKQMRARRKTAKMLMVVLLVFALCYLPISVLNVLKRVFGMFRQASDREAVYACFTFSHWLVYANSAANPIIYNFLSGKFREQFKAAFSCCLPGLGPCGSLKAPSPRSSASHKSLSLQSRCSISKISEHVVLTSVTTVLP
Summary of the method: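 Clonal CHO-K1 cells expressing the orexin receptor, grown adherent on poly-D-lysine-coated plates. Binding in Dulbecco's PBS with 0.1% w/v BSA, 10⁵ cpm ¹²⁵I-orexin A (2200 Ci/mmol) plus test compound, 90-120 min at room temperature. Wells washed with iced buffer, then scintillation counted. Ki with 95% confidence intervals from N = 3 assays.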

[3] = target: T2, Orexin receptor type 2 (Homo sapiens, UniProt O43614); experiment: Binding affinity towards human orexin receptor type 2 was determined using [125I]-Orexin A as radio ligand
T2 sequence (O43614 whole entry): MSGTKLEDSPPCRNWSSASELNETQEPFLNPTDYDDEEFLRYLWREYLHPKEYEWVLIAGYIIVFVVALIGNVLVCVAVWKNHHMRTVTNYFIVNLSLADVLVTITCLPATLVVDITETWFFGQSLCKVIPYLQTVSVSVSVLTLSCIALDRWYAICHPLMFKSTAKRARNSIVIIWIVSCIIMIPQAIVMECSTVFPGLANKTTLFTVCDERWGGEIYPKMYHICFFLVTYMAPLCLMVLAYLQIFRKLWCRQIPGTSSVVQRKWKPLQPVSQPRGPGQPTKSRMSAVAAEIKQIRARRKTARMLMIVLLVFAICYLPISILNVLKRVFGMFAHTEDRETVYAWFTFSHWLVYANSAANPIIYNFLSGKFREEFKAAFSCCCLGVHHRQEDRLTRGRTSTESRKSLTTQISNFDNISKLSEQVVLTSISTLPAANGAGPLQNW

[4] = target: T3, Orexin receptor type 2 (Homo sapiens) (UniProt O43614); experiment: Antagonistic activity towards intracellular calcium levels in cells expressing Orexin receptor type 2; type: functional, cell-based
T3 sequence (whole entry): T2 sequence (O43614 whole entry)
Summary of the method: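 Fluo-3 AM-loaded cells expressing OX2R, intracellular Ca⁺⁺ fluorescence. […] For compounds with OX2R pKi above 6.3, pKB came from the orexin B EC50 and IC50s from antagonist dilutions, all on one 96-well plate.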

Selectivity [1] | Ki [2] | Ki [3] | pKb [4] | SMILES
20 | 1000 nM | 50.1 nM | – | CC1(C)OC[C@H](NC(=O)Nc2ccccc2-c2cccs2)[C@H](c2ccccc2)O1
> 40 | > 10000 nM | 251 nM | – | CC1(C)OC[C@H](NC(=O)Nc2ccc(Br)cc2)[C@H](c2ccccc2)O1
> 100 | > 10000 nM | 100 nM | – | CC1(C)OC[C@H](NC(=O)Nc2ccccc2C(F)(F)F)[C@H](c2ccccc2)O1
> 20 | > 10000 nM | 398 nM | – | CC1(C)OC[C@H](NC(=O)Nc2ccccc2F)[C@H](c2ccccc2)O1
30 | 2000 nM | 79.4 nM | – | CC1(C)OC[C@H](NC(=O)Nc2ccccc2-c2ccsc2)[C@H](c2ccccc2)O1
> 80 | > 5010 nM | 63.1 nM | – | Cc1ccc(Cl)c(NC(=O)N[C@H]2COC(C)(C)O[C@H]2c2ccccc2)c1
> 20 | > 10000 nM | 501 nM | – | CC1(C)OC[C@H](NC(=O)Nc2ccccc2)[C@H](c2ccccc2)O1
> 4 | > 10000 nM | 2510 nM | – | COc1ccccc1NC(=O)N[C@H]1COC(C)(C)O[C@H]1c1ccccc1
> 900 | > 5010 nM | 6.31 nM | – | CC1(C)OC[C@H](NC(=O)Nc2ccc(Br)cc2Cl)[C@H](c2ccccc2)O1
> 80 | > 5010 nM | 63.1 nM | – | CC1(C)OC[C@H](NC(=O)Nc2cc(Cl)ccc2Cl)[C@H](c2ccccc2)O1
> 70 | > 10000 nM | 126 nM | – | Cc1ccc(NC(=O)N[C@H]2COC(C)(C)O[C@H]2c2ccccc2)c(C)c1
> 70 | > 5010 nM | 79.4 nM | 6.5 | CC1(C)OC[C@H](NC(=O)Nc2ccccc2I)[C@H](c2ccccc2)O1
> 9 | > 10000 nM | 1000 nM | – | CC1(C)OC[C@H](NC(=O)Nc2cccc(Br)c2)[C@H](c2ccccc2)O1
> 100 | > 10000 nM | 79.4 nM | 6 | CC1(C)OC[C@H](NC(=O)Nc2ccccc2Cl)[C@H](c2ccccc2)O1
200 | > 10000 nM | 39.8 nM | – | Cc1cc(Br)ccc1NC(=O)N[C@H]1COC(C)(C)O[C@H]1c1ccccc1
100 | 2510 nM | 20 nM | 7 | CC1(C)OC[C@H](NC(=O)Nc2ccc(Cl)cc2Cl)[C@H](c2ccccc2)O1
> 4 | > 10000 nM | 2510 nM | – | CC(C)c1ccccc1NC(=O)N[C@H]1COC(C)(C)O[C@H]1c1ccccc1
600 | 3160 nM | 5.01 nM | 7.9 | CC1(C)OC[C@H](NC(=O)Nc2ccc(Br)cc2Br)[C@H](c2ccccc2)O1
– | 2000 nM | – | 6.3 | CC1(C)OC[C@H](NC(=O)Nc2ccccc2Br)[C@H](c2ccccc2)O1

SMILES | Selectivity [1] | Ki [2] | Ki [3] | pKb [4]
CC1(C)OC[C@H](NC(=O)Cc2ccccc2Br)[C@H](c2ccccc2)O1 | > 7 | > 10000 nM | 1580 nM | –
CC1(C)OC[C@H](NC(=O)Oc2ccccc2Cl)[C@H](c2ccccc2)O1 | > 6 | > 10000 nM | 1580 nM | –
CC1(C)OC[C@H](/N=C(\S)Nc2ccc(Cl)cc2Cl)[C@H](c2ccccc2)O1 | > 50 | > 10000 nM | 200 nM | –
CC1(C)OC[C@H](NC(=O)Nc2c(Cl)cccc2Cl)[C@H](c2ccccc2)O1 | > 2 | > 10000 nM | > 5010 nM | –
CC1(C)OC[C@H](NC(=O)Nc2ccccc2-c2ccccc2)[C@H](c2ccccc2)O1 | 4 | 501 nM | 100 nM | –
CC1(C)OC[C@H](NC(=O)c2ccc(Cl)cc2Cl)[C@H](c2ccccc2)O1 | > 50 | > 10000 nM | 200 nM | –
CC1(C)OC[C@H](NC(=O)Nc2ccccc2-c2cccnc2)[C@H](c2ccccc2)O1 | > 20 | > 5010 nM | 316 nM | –
CC1(C)OC[C@H](NC(=O)Nc2ccccc2-c2ccccc2Cl)[C@H](c2ccccc2)O1 | 5 | 126 nM | 25.1 nM | –
CC1(C)OC[C@H](NC(=O)Nc2ccccc2-c2cccc(Cl)c2)[C@H](c2ccccc2)O1 | 6 | 501 nM | 79.4 nM | –
Cc1ccc(/N=C(\NC#N)N[C@H]2COC(C)(C)O[C@H]2c2ccccc2)c(Br)c1 | > 8 | > 10000 nM | 1260 nM | –
CC1(C)OC[C@H](/N=C(\S)Nc2ccccc2Br)[C@H](c2ccccc2)O1 | > 30 | > 10000 nM | 398 nM | –
